Reference: ChEMBL document CHEMBL1123190, “Synthesis and biological evaluation of cyclic analogues of 1-carnitine as potential agents in the treatment of myocardial ischemia” (J Med Chem, 1986)
“And” between values parts separate entries of the source, which are not always exact repeats. Equal values may be shown once.

Key:
[1] = molecular target: T1, Mitochondrial carnitine/acylcarnitine carrier protein (Rattus norvegicus) (UniProt P97521); assay: Affinity of compound towards the carnitine/acylcarnitine translocase was determined by monitoring the efflux of [14C]L-carnitine from isolated rat heart mitochondria
T1 sequence (whole entry): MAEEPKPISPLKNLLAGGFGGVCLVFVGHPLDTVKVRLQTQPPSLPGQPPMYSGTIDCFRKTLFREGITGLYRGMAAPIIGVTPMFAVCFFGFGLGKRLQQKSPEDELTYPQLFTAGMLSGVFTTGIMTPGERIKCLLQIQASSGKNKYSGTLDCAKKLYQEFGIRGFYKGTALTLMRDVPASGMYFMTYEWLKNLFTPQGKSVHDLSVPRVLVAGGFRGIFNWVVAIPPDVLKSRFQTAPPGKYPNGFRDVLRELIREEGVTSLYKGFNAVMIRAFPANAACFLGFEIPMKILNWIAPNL
In short: (§1)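 Isolated rat heart mitochondria (differential centrifugation) in 200 mM D-mannitol/50 mM Tris-HCl pH 7.4 with rotenone, oligomycin and antimycin A were loaded with l-carnitine plus [14C]-l-carnitine for 3 min at 28 °C, then washed. Compound at 3 or 50 mM, or water control, was added; efflux ran 1 min on ice and was quenched with mersalyl. Supernatant was scintillation-counted, and % efflux was calculated against control and total radioactivity. Mean of three.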

[2] = molecular target: T1, Mitochondrial carnitine/acylcarnitine carrier protein (Rattus norvegicus); assay: Affinity of compound towards the carnitine/acylcarnitine translocase was determined by monitoring the efflux of [14C]L-carnitine from isolated rat heart mitochondria at 3 mM conc.; in short: as §1

Row | Experimental DPM [1] | Experimental DPM [2] | Total DPM [2] | Trans [2] | SMILES
1 | 5890 and 8870 |  |  |  | CCCCCCCCCCCCCCCC(=O)O[C@@H]1C[C@@H](C(=O)O)[N+](C)(C)C1
2 | 4280 |  |  |  | O=C(O)C1CCCCN1 (stereo not given)
3 | 5050 |  |  |  | O=C(O)[C@@H]1CCCN1
4 |  | 4930 | 12200 | 3.16% | C[N+]1(C)C[C@H](O)C[C@H]1C(=O)O
5 |  | 4170 | 10900 | 0% | C[N+](C)(C)[C@@H]1CCCC[C@H]1C(=O)O
6 | 5350 |  |  |  | O=C(O)[C@@H]1C[C@@H](O)CN1
7 |  | 3850 | 10900 | 0% | C[N+]1(C)CCCCC1C(=O)O (stereo not given)
8 | 5570 |  | 12200 | 3.17% | C[N+]1(C)CCC[C@H]1C(=O)[O-]
9 | 3470 |  |  |  | CCCCCCCCCCCCCCCC(=O)OC(CN)CC(=O)O (stereo not given)
10 | 4130 |  |  |  | O=C(O)C1CCCNC1 (stereo not given)
11 |  | 4030 | 10900 | 0% | C[N+]1(C)CCCC(C(=O)O)C1 (stereo not given)
12 |  | 11800 | 12200 | 94.2% | C[N+](C)(C)CC(O)CC(=O)[O-] (stereo not given)
13 | 4220 |  |  |  | NCC(O)CC(=O)O (stereo not given)
